# Calls of active or inactive are those of the source.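 Rule for the calls, unless noted: active = inhibition of the reporter signal at or above 50%; inactive = inhibition below 50%.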
# What was measured:
# [1] = inhibitors of TNFa-induced NFkB p65 translocation, primary screen, imaging, HUVEC, MLSMR starter and 10KST1 sets (AID 438;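 active = inhibition above 20% together with a positive visual image hit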;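 note: compound added about 3h40 before a 20 min TNFalpha stimulation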;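 for inhibition: signal is the nuclear over cytoplasmic p65 intensity ratio per well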); details: HUVEC TNFa-induced p65 nuclear translocation; cell count: measured here: nuclei count (cytotoxicity indicator), at 2.08 µM; inhibition: at 2 µM, stronger effect = higher value, 0% TNFa-plus-vehicle, 100% no-TNFa wells
# [2] = inhibitors of mutant huntingtin aggregation, primary screen, imaging, exon1htt(103Q)mCFP cells, high-content imaging (AID 483;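 active = visual image review flags a hit and inhibition of aggregation exceeds 20%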;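 note: compound exposure lasted 3 days before fixation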;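 for nuclei count: percent of the per-plate median nuclei count of sample wells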); details: exon1htt(103Q)mCFP cell line, aggregate imaging, at 2 µM; inhibition of aggregation: stronger effect = higher value; nuclei count: measured here: cell count, toxicity
# [3] = inhibitors of E-selectin induction by TNFa, primary screen, imaging, HUVEC, immunofluorescence, MLSMR starter and 10KST1 sets (AID 487;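 active = visually confirmed hit in the image check and inhibition above 20%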;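 for inhibition: signal is fraction of cell area covered by stained E-selectin grains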;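 for nuclei count: 100% = median nuclei count of all wells on the same plate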); details: HUVEC TNFalpha-induced E-selectin immunofluorescence imaging, at 2 µM; inhibition: stronger effect = higher value; nuclei count: measured here: cell number, toxicity
# [4] = molecular target: Voltage-gated potassium channel subunit beta-2 (Rattus norvegicus) (UniProt P62483); experiment: KvBeta enzyme negative modulators, primary screen, biochemical, NADPH fluorescence (AID 622;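 active = fluorescence slope higher than the sample average by over 3 SD, cut at about -0.22 in these data, passing the limit was not always enough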;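 note: slope of raw intensity against log time taken from 70 to 1610 s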); details: recombinant KvBeta, 4-cyanobenzaldehyde reduction, at 10 µM, stronger effect = higher value
# [5] = molecular target: Voltage-gated potassium channel subunit beta-2 (Rattus norvegicus) (UniProt P62483); experiment: KvBeta positive modulators, primary screen, biochemical, NADPH fluorescence (AID 623;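 active = NADPH fluorescence slope more negative than the mean of all samples by about 3 SD, 99.7% confidence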;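 note: fluorescence intensity change per second fitted from 20 to 320 s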); details: Recombinant KvBeta, NADPH fluorescence decrease slope, 10 min; at 10 µM; stronger effect = lower value
# [6] = molecular target: Muscarinic acetylcholine receptor M4 (Homo sapiens) (UniProt P08173); experiment: compounds altering M4/GIRK thallium flux, either direction, primary screen, M4 allosteric agonist project, cell-based, HEK293 M4/GIRK, BTC-AM (AID 625;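 active = fluorescence slope after compound addition differing from the mean of all tested samples at 99.7% confidence, mostly higher but some lower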;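 note: thallium influx through GIRK channels coupled to M4 in HEK293 cells with BTC-AM dye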); details: at 10 µM, actives lie on both sides
# Procedure, shortened: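 Material: HEK293 cells with M4 receptor and GIRK channels; Times: cells overnight at 37 °C, BTC-AM loading 1 h, reads 2 min total; Technique: kinetic BTC-AM fluorescence sampled at 1 Hz, 10 s pre-addition baseline; Read-out basis: slope over 15–24 s of trace normalized to starting intensity; Controls: carbachol positive, DMSO negative.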
# [7] = inhibitors of Sendai virus-induced IRF3 signaling, primary screen, TLR/RLR signaling modifier project, cell-based, Sendai virus stimulus, luciferase, 10K MLSCN set (AID 602276;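 active = inhibition at or above 50% at 10 µM; inactive = inhibition below 50%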;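 note: firefly luciferase from ISG56 promoter only with Renilla not read in this screen; 0% = Sendai virus plus DMSO and 100% = medium plus DMSO without virus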); details: HEK293 RL24 IRF3 luciferase reporter, at 10 µM, stronger effect = higher value
# [8] = inhibitors of poly I:C-induced TLR3 signaling, primary screen, cell-based, poly I:C stimulus, luciferase, 10K MLSCN set (AID 602277); details: HEK293-TLR3 RL24 IRF3 luciferase reporter, at 10 µM, stronger effect = higher value
# Muscarinic acetylcholine receptor M4 (Homo sapiens), sequence (P08173 whole entry, looked up): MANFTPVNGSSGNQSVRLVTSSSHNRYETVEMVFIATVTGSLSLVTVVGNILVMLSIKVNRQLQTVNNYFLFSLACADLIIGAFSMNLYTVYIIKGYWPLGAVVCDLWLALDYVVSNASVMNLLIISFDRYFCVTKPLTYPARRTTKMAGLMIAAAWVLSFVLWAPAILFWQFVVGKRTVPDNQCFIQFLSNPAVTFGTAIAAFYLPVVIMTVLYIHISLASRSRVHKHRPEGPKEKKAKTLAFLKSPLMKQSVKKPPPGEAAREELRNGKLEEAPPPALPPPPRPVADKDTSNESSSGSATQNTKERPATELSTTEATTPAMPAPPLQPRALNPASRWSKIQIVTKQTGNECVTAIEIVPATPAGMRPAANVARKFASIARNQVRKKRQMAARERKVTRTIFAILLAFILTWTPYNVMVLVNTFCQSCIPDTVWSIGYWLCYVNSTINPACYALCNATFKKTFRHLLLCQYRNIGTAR
# Voltage-gated potassium channel subunit beta-2 (Rattus norvegicus), sequence (P62483 whole entry, looked up): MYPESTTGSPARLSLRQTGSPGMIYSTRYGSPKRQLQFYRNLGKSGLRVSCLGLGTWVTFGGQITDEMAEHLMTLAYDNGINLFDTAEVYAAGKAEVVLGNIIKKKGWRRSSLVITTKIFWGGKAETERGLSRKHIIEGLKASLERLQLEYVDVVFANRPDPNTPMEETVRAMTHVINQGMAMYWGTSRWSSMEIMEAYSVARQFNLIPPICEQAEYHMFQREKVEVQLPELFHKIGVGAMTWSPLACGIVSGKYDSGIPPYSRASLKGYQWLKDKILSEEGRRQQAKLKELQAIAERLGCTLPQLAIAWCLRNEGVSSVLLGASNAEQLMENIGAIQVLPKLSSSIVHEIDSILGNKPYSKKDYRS
Structure (SMILES),cell count [1],inhibition [1],inhibition of aggregation [2],nuclei count [2],inhibition [3],nuclei count [3],fluorescence slope [4],NADPH fluorescence slope [5],fluorescence slope [6],inhibition [7],inhibition [8]
COC(=O)C1=C(C)NC(=O)C1(NC(=O)c1cccnc1)C(F)(F)F (stereo not given),609,-3.9% (inactive),-6.9% (inactive),87.8%,-68.7% (inactive),103%,-0.565 (inactive),-2.9e-05 (inactive),0.00444 (inactive),-31.4% (inactive),56.2% (active)
COc1ccccc1C(=O)Nc1ccc(S(=O)(=O)N2CCOCC2)cc1,353,-6% (inactive),21.1% (inactive),61.9%,-85.7% (inactive),105%,-0.571 (inactive),-5.6e-05 (inactive),0.00422 (inactive),10.8% (inactive),0.189% (inactive)
CN(Cc1nc(-c2ccncc2)no1)S(=O)(=O)c1ccc(Br)cc1,492,-9.3% (inactive),-5.7% (inactive),108%,-56.8% (inactive),194%,-0.589 (inactive),-3.3e-05 (inactive),0.01 (inactive),4.91% (inactive),-6.05% (inactive)
COc1ccc(Cl)cc1Nc1nc(C)cc(=O)[nH]1,271,-3.7% (inactive),10% (inactive),61.7%,39.6% (inactive),44%,-0.562 (inactive),-2.9e-05 (inactive),0.00528 (inactive),16% (inactive),19.5% (inactive)
O=C(O)CCCC(=O)Nc1ccc(Br)cc1C(=O)O,398,3.8% (inactive),-5.6% (inactive),108%,12.5% (inactive),103%,-0.57 (inactive),2.4e-05 (inactive),0.00576 (inactive),16.9% (inactive),20.6% (inactive)
FC(F)(F)C(F)(F)C(F)(F)c1nnc2ccc(N3CCOCC3)nn12,420,7.9% (inactive),-8.6% (inactive),102%,-41.2% (inactive),111%,-0.51 (inactive),7.7e-05 (inactive),0.0046 (inactive),-12% (inactive),-3.61% (inactive)
Cc1ccccc1C(=O)NC1CCN(CC(=O)Nc2nccs2)CC1,608,-39.8% (inactive),8.2% (inactive),111%,-37.1% (inactive),109%,-0.476 (inactive),7.7e-05 (inactive),0.00698 (inactive),9.51% (inactive),14.2% (inactive)
Cn1c(=O)c(-c2ccccc2)nn2c3ccccc3nc12,704,-35.3% (inactive),22.1% (inactive),96.1%,-79.5% (inactive),113%,-0.19 (inactive),4.4e-07 (inactive),0.00522 (inactive),13.7% (inactive),17.5% (inactive)
CCn1c(=O)n(CC(=O)N(C)Cc2ccccc2)c(=O)c2ccccc21,684,-16.4% (inactive),3.2% (inactive),120%,65.6% (active),94.4%,-0.559 (inactive),-2.3e-05 (inactive),0.00592 (inactive),11.1% (inactive),10.9% (inactive)
COc1ccccc1-c1cn[nH]c(=S)n1,428,1.6% (inactive),4.2% (inactive),93%,-41.2% (inactive),101%,-0.576 (inactive),2.7e-05 (inactive),0.00535 (inactive),-32.7% (inactive),-25.8% (inactive)
